Values belong to the compound of their own block, whether it stands above or below them. Active and inactive are the calls of the source. No cut-off for these calls is given here.
What was measured:
[1] = molecular target: T1, Beta-1 adrenergic receptor (Homo sapiens, UniProt P08588); test: Displacement of [125I]Iodocyanopindolol from human adrenergic beta1 receptor expressed in insect sf9 cells by scintillation counting
Target sequence in this assay (P08588 whole entry): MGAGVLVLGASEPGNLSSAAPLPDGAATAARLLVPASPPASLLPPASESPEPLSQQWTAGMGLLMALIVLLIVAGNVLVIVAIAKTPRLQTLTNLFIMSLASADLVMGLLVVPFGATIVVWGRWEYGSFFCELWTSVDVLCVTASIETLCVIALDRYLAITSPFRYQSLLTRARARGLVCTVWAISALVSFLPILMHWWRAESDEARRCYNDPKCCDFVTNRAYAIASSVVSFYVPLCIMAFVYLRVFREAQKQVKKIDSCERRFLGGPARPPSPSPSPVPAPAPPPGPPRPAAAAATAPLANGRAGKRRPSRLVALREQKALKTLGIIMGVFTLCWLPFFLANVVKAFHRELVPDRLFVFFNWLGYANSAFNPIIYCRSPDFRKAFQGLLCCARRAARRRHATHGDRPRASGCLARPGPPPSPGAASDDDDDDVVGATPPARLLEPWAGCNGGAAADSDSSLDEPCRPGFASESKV

[2] = molecular target: T2, Beta-2 adrenergic receptor (Homo sapiens, UniProt P07550); test: Displacement of [125I]Iodocyanopindolol from human adrenergic beta2 receptor expressed in insect sf9 cells by scintillation counting
Target sequence in this assay (P07550 whole entry): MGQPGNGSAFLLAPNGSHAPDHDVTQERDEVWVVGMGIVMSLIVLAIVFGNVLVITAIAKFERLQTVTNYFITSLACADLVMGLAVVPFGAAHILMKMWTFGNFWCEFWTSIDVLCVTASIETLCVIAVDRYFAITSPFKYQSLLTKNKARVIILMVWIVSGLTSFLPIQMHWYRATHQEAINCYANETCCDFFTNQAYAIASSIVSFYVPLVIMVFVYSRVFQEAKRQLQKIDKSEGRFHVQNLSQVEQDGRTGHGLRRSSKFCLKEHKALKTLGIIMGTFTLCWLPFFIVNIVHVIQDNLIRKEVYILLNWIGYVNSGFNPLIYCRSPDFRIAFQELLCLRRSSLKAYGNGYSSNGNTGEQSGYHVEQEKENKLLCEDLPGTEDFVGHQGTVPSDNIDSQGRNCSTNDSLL

[3] = molecular target: T1, Beta-1 adrenergic receptor; test: Agonist activity at human adrenergic beta1 receptor expressed in DHB-11 CHO cells assessed as cAMP accumulation after 20 mins by scintillation proximity assay; format: functional, cell-based
Target sequence in this assay (P08588 whole entry): as the sequence (P08588 whole entry) above

[4] = molecular target: T3, Beta-3 adrenergic receptor (Homo sapiens, UniProt P13945); test: Agonist activity at human adrenergic beta3 receptor expressed in DHB-11 CHO cells assessed as cAMP accumulation after 20 mins by scintillation proximity assay; format: functional, cell-based
Target sequence in this assay (P13945 whole entry): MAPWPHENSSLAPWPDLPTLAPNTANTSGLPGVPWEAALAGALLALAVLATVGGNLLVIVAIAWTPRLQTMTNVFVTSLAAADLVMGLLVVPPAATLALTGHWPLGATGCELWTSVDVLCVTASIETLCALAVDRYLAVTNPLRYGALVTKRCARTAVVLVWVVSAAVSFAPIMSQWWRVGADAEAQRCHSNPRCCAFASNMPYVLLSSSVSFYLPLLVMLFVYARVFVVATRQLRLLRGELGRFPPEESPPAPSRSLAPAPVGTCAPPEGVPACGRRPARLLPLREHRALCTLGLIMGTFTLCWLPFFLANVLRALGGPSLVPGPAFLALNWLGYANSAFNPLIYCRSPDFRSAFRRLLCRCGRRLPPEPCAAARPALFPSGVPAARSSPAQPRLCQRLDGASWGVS

[5] = molecular target: Beta-3 adrenergic receptor (Rattus norvegicus, UniProt P26255); test: Agonist activity at rat adrenergic beta3 receptor expressed in DHB-11 CHO cells assessed as cAMP accumulation after 20 mins by scintillation proximity assay; format: functional, cell-based
[6] = molecular target: T2, Beta-2 adrenergic receptor; test: Agonist activity at human adrenergic beta2 receptor expressed in DHB-11 CHO cells assessed as cAMP accumulation after 20 mins by scintillation proximity assay; format: functional, cell-based
Target sequence in this assay (P07550 whole entry): as the sequence (P07550 whole entry) above

[7] = Tmax in healthy human plasma; format: ADME, organism-based
How it was run: (§1)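 Healthy human volunteers were dosed and plasma concentrations followed over time. Tmax was taken from the plasma profile, and terminal elimination half-life was estimated after a 60-mg dose.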

[8] = Elimination half life in healthy human at 60 mg; format: ADME, organism-based; details: in vivo, read-out: beta t1/2 (converted); how it was run: as §1
Homo sapiens [9] = species on record: Homo sapiens; test: Inhibition of sibutramine-induced increase in heart rate in human at 30 to 300 mg; format: functional
Homo sapiens [10] = species on record: Homo sapiens; test: Inhibition of sibutramine-induced increase in systolic blood pressure in human at 30 to 300 mg; format: functional, Artery
Homo sapiens [11] = species on record: Homo sapiens; test: Inhibition of sibutramine-induced increase in diastolic blood pressure in human at 30 to 300 mg; format: functional, Artery
[12] = molecular target: T1, Beta-1 adrenergic receptor; test: Agonist activity at human adrenergic beta1 receptor expressed in DHB-11 CHO cells assessed as cAMP accumulation after 20 mins by scintillation proximity assay relative to isoproterenol; format: functional, cell-based
How it was run: (§2)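 Whole-cell functional assay in transfected CHO cells expressing the human receptor, read as stimulated cAMP accumulation. Values are reported as the geometric mean ± standard deviation, with the number of runs (n) given.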
Target sequence in this assay (P08588 whole entry, looked up): as the sequence (P08588 whole entry) above

Rattus norvegicus [13] = test: Antiobesity activity in Long-Evans rat assessed as increase in lipid utilization at 10 mg/kg, po measured after 4 hrs by indirect calorimetry analysis relative to control; format: functional, organism-based; design: dose 10 mg/kg
How it was run: (§3)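 Male Long–Evans rats with diet-induced obesity on a caloric dense diet received single oral doses of 3 or 10 mg/kg, with vehicle-treated rats as controls. Respiratory quotient (lipid utilization) and energy expenditure were followed by indirect calorimetry for about 4 h. Groups were compared by ANOVA with SNK post hoc test, p < 0.05.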

Rattus norvegicus [14] = test: Antiobesity activity in Long-Evans rat assessed as decrease in respiratory quotient at 3 to 10 mg/kg, po measured after 4 hrs by indirect calorimetry analysis relative to control; format: functional, organism-based; how it was run: as §3
Rattus norvegicus [15] = test: Antiobesity activity in po dosed Long-Evans rat assessed as increase in lipid utilization measured after 4 hrs by indirect calorimetry analysis relative to control; format: functional, organism-based; how it was run: as §3
Rattus norvegicus [16] = test: Antiobesity activity in po dosed Long-Evans rat assessed as increase in energy expenditure measured after 4 hrs by indirect calorimetry analysis relative to control; format: functional, organism-based; how it was run: as §3
[17] = molecular target: T3, Beta-3 adrenergic receptor; test: Agonist activity at human adrenergic beta3 receptor expressed in DHB-11 CHO cells assessed as cAMP accumulation after 20 mins by scintillation proximity assay relative to isoproterenol; format: functional, cell-based
Target sequence in this assay (P13945 whole entry, looked up): as the sequence (P13945 whole entry) above

[18] = molecular target: Beta-3 adrenergic receptor (Rattus norvegicus) (UniProt P26255); test: Agonist activity at rat adrenergic beta3 receptor expressed in DHB-11 CHO cells assessed as cAMP accumulation after 20 mins by scintillation proximity assay relative to isoproterenol; format: functional, cell-based
[19] = molecular target: T2, Beta-2 adrenergic receptor; test: Agonist activity at human adrenergic beta2 receptor expressed in DHB-11 CHO cells assessed as cAMP accumulation after 20 mins by scintillation proximity assay relative to isoproterenol; format: functional, cell-based; how it was run: as §2
Target sequence in this assay (P07550 whole entry, looked up): as the sequence (P07550 whole entry) above

Sequence of Beta-3 adrenergic receptor (Rattus norvegicus, UniProt P26255) (P26255 whole entry): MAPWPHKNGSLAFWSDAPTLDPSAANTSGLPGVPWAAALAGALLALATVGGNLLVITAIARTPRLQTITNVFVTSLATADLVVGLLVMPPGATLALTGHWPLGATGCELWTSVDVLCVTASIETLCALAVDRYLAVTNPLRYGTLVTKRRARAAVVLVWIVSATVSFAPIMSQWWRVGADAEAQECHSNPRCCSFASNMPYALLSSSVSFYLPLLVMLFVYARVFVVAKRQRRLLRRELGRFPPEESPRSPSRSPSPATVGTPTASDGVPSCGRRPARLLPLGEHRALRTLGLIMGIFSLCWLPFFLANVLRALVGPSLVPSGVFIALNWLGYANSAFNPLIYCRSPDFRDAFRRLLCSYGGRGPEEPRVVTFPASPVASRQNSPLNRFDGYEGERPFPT
Sequence of Beta-3 adrenergic receptor (Rattus norvegicus) (P26255 whole entry): as above

Ki [1]: 0.023 nM
Ki [2]: 0.012 nM
Compound: CC(C)(Cc1ccc(Oc2ccc(C(N)=O)cn2)cc1)NC[C@H](O)COc1cccc2[nH]c3ccccc3c12 [listing 1 of 3 here]

EC50 [3]: > 3160 nM
EC50 [4]: 2.4 nM
EC50 [5]: 5 nM
EC50 [6]: > 3160 nM
Compound: CC(C)(Cc1ccc(Oc2ccc(C(N)=O)cn2)cc1)NC[C@H](O)COc1cccc2[nH]c3ccccc3c12 [listing 2 of 3 here]

Tmax [7]: 2 h
half-life [8]: 9 h
Compound: CC(C)(Cc1ccc(Oc2ccc(C(N)=O)cn2)cc1)NC[C@H](O)COc1cccc2[nH]c3ccccc3c12 [LY377604]
Activity (Homo sapiens [9]): 10.5 bpm
Activity (Homo sapiens [10]): 5.5 mmHg
Activity (Homo sapiens [11]): 4.2 mmHg

Emax [12]: < 10%
Emax [17]: 73.8%
Emax [18]: 55.5%
Emax [19]: < 10%
Compound: CC(C)(Cc1ccc(Oc2ccc(C(N)=O)cn2)cc1)NC[C@H](O)COc1cccc2[nH]c3ccccc3c12 [listing 3 of 3 here]
Activity (Rattus norvegicus [13]): Active
Activity (Rattus norvegicus [14]): Active
Activity (Rattus norvegicus [15]): Dose-dependent effect
Activity (Rattus norvegicus [16]): Dose-dependent effect
